Experimental data: ChEMBL document CHEMBL4014315 (J Med Chem, 2017); call rule not given here

What was measured:
[1] = Cytotoxicity against MDCK2 cells assessed as cell growth inhibition after 72 hrs by MTT assay; format: cell-based, Canis lupus familiaris, MDCK-II; conditions: dog
[2] = Cytotoxicity against ABCG2 over-expressing MDCK2 cells assessed as cell growth inhibition after 72 hrs by MTT assay; format: ADME, cell-based, Canis lupus familiaris, MDCK-II; conditions: dog
[3] = target: T1, ABCG2 (Homo sapiens, UniProt Q9UNQ0); experiment: Inhibition of recombinant human GFP-fused ABCG2 expressed in MDCK2 cells assessed as reduction in Hoechst 33342 efflux at […] preincubated for 30 mins followed by Hoechst 33342 addition measured immediately at 60 sec time interval for 120 mins by fluorescence assay relative to Ko143; format: cell-based; conditions: MDCK2 cells expressing recombinant GFP-fused human ABCG2, probe Hoechst 33342, read-out: Imax
T1 sequence (Q9UNQ0 whole entry): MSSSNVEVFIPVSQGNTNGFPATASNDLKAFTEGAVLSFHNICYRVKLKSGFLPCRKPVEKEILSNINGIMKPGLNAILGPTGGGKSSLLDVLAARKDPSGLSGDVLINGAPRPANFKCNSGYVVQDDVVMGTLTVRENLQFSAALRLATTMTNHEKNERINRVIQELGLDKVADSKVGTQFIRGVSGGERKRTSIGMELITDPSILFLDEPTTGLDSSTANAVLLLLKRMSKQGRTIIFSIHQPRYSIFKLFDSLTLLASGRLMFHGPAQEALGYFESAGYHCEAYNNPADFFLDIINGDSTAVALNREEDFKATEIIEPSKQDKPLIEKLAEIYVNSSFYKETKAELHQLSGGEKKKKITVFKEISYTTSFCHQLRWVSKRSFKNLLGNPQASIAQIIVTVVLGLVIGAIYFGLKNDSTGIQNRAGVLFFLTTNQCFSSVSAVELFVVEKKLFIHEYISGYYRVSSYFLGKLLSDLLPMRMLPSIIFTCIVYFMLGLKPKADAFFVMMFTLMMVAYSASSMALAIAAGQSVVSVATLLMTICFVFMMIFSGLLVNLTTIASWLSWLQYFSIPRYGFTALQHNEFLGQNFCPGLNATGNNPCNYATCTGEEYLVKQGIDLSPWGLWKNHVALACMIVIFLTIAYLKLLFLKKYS

[4] = Therapeutic index, ratio of GI50 for ABCG2 over-expressing MDCK2 cells to IC50 for recombinant human GFP-fused ABCG2 expressed in MDCK2 cells; format: cell-based
[5] = target: T2, Broad substrate specificity ATP-binding cassette transporter ABCG2 (Homo sapiens, UniProt Q9UNQ0); experiment: Inhibition of recombinant human GFP-fused ABCG2 expressed in MDCK2 cells assessed as reduction in Hoechst 33342 efflux preincubated for 30 mins followed by Hoechst 33342 addition measured immediately at 60 sec time interval for 120 mins by fluorescence assay; format: cell-based
T2 sequence (Q9UNQ0 whole entry): T1 sequence (Q9UNQ0 whole entry)
How it was run: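 Hoechst 33342 accumulation assay: the dye is an ABCG2 substrate whose fluorescence rises when bound to DNA or embedded in membrane. Intracellular accumulation serves as the read-out of transporter inhibition.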

[6] = target: T1, ABCG2; experiment: Activation of ABCG2 (unknown origin) ATPase activity expressed in baculovirus infected high five cell membranes assessed as protein Vmax by ascorbic acid/ammonia molybdate reaction-based colorimetric analysis relative to basal control; conditions: read-out: Vmax
How it was run: (§1)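 Colorimetric ATPase assay of ABCG2 membranes; activity expressed relative to control. Where data were biphasic, a combined increasing plus decreasing logistic equation with the Hill coefficient fixed at one was fitted, giving an activating and an inactivating K.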

[7] = target: T2, Broad substrate specificity ATP-binding cassette transporter ABCG2; experiment: Activation of ABCG2 (unknown origin) ATPase activity expressed in baculovirus infected high five cell membranes by ascorbic acid/ammonia molybdate reaction-based colorimetric analysis; how it was run: as §1
[8] = target: ABCB1 (Homo sapiens, UniProt P08183); experiment: Inhibition of ABCB1 in human A2780adr cells assessed as reduction in calcein AM levels at 10 uM preincubated for 30 mins followed by calcein AM addition measured immediately at 60 sec time interval for 60 mins by fluorescence assay relative to Cyclosporine A; format: cell-based; conditions: probe calcein AM
Chain of ABCB1 (P08183 whole entry): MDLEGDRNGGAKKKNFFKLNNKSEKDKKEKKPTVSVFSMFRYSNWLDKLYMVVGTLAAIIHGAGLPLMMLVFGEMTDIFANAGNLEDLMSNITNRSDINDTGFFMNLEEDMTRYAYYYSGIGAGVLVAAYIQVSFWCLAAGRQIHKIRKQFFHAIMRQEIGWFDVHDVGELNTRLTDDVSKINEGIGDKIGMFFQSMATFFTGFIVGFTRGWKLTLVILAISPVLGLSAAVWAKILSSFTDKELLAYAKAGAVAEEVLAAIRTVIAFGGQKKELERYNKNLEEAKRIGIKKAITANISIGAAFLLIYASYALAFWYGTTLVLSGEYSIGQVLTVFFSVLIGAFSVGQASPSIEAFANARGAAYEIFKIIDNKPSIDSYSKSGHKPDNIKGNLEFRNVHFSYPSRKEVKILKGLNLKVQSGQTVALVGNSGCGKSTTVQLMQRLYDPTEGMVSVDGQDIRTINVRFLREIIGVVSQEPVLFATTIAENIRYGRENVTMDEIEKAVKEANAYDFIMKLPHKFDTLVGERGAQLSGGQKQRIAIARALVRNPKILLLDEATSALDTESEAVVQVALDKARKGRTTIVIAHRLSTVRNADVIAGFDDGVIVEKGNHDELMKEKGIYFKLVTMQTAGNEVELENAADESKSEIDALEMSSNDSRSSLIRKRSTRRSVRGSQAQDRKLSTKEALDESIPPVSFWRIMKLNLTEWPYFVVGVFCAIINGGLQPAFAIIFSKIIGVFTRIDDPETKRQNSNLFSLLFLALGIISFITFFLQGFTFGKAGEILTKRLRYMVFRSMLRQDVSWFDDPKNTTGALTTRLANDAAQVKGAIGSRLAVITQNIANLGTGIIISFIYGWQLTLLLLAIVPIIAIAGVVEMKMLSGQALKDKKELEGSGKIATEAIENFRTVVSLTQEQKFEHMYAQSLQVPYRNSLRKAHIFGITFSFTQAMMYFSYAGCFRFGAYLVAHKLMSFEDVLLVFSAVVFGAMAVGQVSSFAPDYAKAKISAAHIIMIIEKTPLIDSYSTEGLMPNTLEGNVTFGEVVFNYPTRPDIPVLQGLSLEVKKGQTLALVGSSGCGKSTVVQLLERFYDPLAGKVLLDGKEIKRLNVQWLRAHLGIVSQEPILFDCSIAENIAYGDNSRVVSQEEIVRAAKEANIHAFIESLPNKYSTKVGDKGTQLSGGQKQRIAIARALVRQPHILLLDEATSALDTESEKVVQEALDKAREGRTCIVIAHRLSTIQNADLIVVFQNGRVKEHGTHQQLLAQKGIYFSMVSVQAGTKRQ
How it was run: (§2)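 Calcein AM assay in A2780adr cells (ABCB1 overexpressing) and H69AR cells (ABCC1 overexpressing). Compounds were screened at 10 µM, with inhibition relative to cyclosporine A as the total-inhibition control.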

[9] = target: ATP-dependent translocase ABCB1 (Homo sapiens, UniProt P08183); experiment: Inhibition of ABCB1 in human A2780adr cells assessed as reduction in calcein AM levels preincubated for 30 mins followed by calcein AM addition measured immediately at 60 sec time interval for 60 mins by fluorescence assay; format: cell-based; how it was run: as §2
Chain of ATP-dependent translocase ABCB1 (P08183 whole entry): as above

Row | SMILES | Emax at 2 h [3] | IC50 [5] | Emax [6] | EC50 ([7]; read-out: EC50) | inhibition at 1 h, 10 µM [8] | IC50 [9] | EC50 [7] | GI50 at 72 h [1] | GI50 at 72 h [2] | TI [4]
1 | Oc1ccc(Nc2nc(-c3ccccc3)nc3ccccc23)cc1 | 80 to 110% | 211 nM |  |  |  |  |  | 22600 nM | 14600 nM | 69.2
2 | N#Cc1cccc(Nc2nc(-c3ccccn3)nc3ccccc23)c1 | 80 to 110% | 507 nM | 115% | 1530 nM |  |  |  |  |  | 
3 | Cc1cc(Nc2cccc(C#N)c2)nc(-c2ccccc2)n1 | 80 to 110% | 122 nM | 134% | 2080 nM |  |  |  |  |  | 
4 | O=C(O)c1ccc(Nc2nc(-c3ccncc3)nc3ccccc23)cc1 | 80 to 110% | 9640 nM |  |  | > 25% | 3670 nM |  |  |  | 
5 | N#Cc1ccc(Nc2nc(-c3cccnc3)nc3ccccc23)cc1 | 80 to 110% | 166 nM | 137% | 4 nM |  |  |  | 104000 nM | 79400 nM | 241
6 | COc1ccc(Nc2cc(C)nc(-c3ccncc3)n2)cc1 | 80 to 110% | 874 nM | 146% | 85 nM |  |  |  |  |  | 
7 | O=[N+]([O-])c1cccc(Nc2nc(-c3cccnc3)nc3ccccc23)c1 | 80 to 110% | 105 nM | 154% | 21 nM |  |  |  | 64600 nM | 70800 nM | 615
8 | O=[N+]([O-])c1cc(Nc2nc(-c3ccccc3)nc3ccccc23)ccc1O | 80 to 110% | 81.1 nM | 135% | 20 nM |  |  |  |  |  | 647
9 | N#Cc1cccc(Nc2nc(-c3ccccc3)nc3ccccc23)c1 |  |  | 145% | 15 nM |  |  |  | 14200 nM | 10400 nM | 146
10 | Fc1cccc(Nc2nc(-c3ccccc3)nc3ccccc23)c1 | 80 to 110% | 363 nM | 142% | 131 nM |  |  |  |  | 18000 nM | 49.6
11 | OCc1cccc(Nc2nc(-c3cccnc3)nc3ccccc23)c1 | 80 to 110% | 810 nM |  |  |  |  |  |  |  | 
12 | c1ccc(Nc2nc(-c3ccccc3)nc3ccccc23)cc1 | 80 to 110% | 882 nM |  |  |  |  |  | 26000 nM | 26600 nM | 30.1
13 | COc1cccc(Nc2cc(C)nc(-c3ccncc3)n2)c1 | 80 to 110% | 271 nM | 144% | 82 nM |  |  |  |  |  | 
14 | COC(=O)c1cccc(Nc2nc(-c3ccncc3)nc3ccccc23)c1 | 80 to 110% | 405 nM |  |  | > 25% | 6370 nM |  |  |  | 
15 | N#Cc1ccc(Nc2nc(-c3ccccc3)nc3ccccc23)cc1 | 80 to 110% | 71.4 nM |  |  |  |  |  |  |  | 
16 | O=[N+]([O-])c1cc(Nc2nc(-c3cccnc3)nc3ccccc23)ccc1O | 80 to 110% | 245 nM | 151% | 7 nM |  |  |  |  |  | 
17 | Fc1cccc(Nc2nc(-c3cccnc3)nc3ccccc23)c1 | 80 to 110% | 156 nM | 140% | 58 nM |  |  |  | 100000 nM | 46800 nM | 300
18 | O=S(=O)(F)c1cccc(Nc2nc(-c3ccncc3)nc3ccccc23)c1 | 80 to 110% | 1380 nM |  |  |  |  |  |  |  | 
19 | CN(C)c1cccc(Nc2nc(-c3cccnc3)nc3ccccc23)c1 | 80 to 110% | 1200 nM |  |  |  |  |  | 14100 nM | 10000 nM | 8.33
20 | O=C(O)c1cccc(Nc2nc(-c3ccncc3)nc3ccccc23)c1 | 80 to 110% | 60000 nM |  |  |  |  |  |  |  | 

The next lines start with results.

Row | Emax at 2 h [3] | IC50 [5] | Emax [6] | EC50 ([7]; read-out: EC50) | inhibition at 1 h, 10 µM [8] | IC50 [9] | EC50 [7] | SMILES | GI50 at 72 h [1] | GI50 at 72 h [2] | TI [4]
21 | 80 to 110% | 4260 nM |  |  |  |  |  | Oc1ccc(Nc2nc(-c3ccncc3)nc3ccccc23)cc1 | 120000 nM | 55000 nM | 12.9
22 | 80 to 110% | 1070 nM |  |  |  |  |  | Oc1cccc(Nc2nc(-c3ccncc3)nc3ccccc23)c1 | 12400 nM | 9220 nM | 8.62
23 | 80 to 110% | 128 nM | 140% | 2460 nM |  |  |  | Cc1cc(Nc2ccc(C#N)cc2)nc(-c2ccccc2)n1 | 28400 nM | 17800 nM | 139
24 | 80 to 110% | 376 nM | 119% | 676 nM |  |  |  | O=[N+]([O-])c1cccc(Nc2nc(-c3ccccn3)nc3ccccc23)c1 |  |  | 
25 | 80 to 110% | 132 nM | 133% | 22 nM |  |  |  | Cc1cc(Nc2cccc(C#N)c2)nc(-c2ccncc2)n1 | 9330 nM | 6920 nM | 52.4
26 | 80 to 110% | 648 nM | 100% |  |  |  | Not Active | Cc1cc(Nc2ccccc2)nc(-c2ccccc2)n1 | 136000 nM | 107000 nM | 165
27 | 80 to 110% | 117 nM | 185% | 4 nM |  |  |  | O=[N+]([O-])c1cccc(Nc2nc(-c3ccncc3)nc3ccccc23)c1 |  |  | 
28 | 80 to 110% | 362 nM |  |  |  |  |  | COC(=O)c1cccc(Nc2nc(-c3cccnc3)nc3ccccc23)c1 |  |  | 
29 | 80 to 110% | 921 nM |  |  |  |  |  | OCc1cccc(Nc2nc(-c3ccncc3)nc3ccccc23)c1 |  |  | 
30 | 80 to 110% | 753 nM |  |  | > 25% | 3110 nM |  | COc1ccc(Nc2nc(-c3cccnc3)nc3ccccc23)cc1OC |  |  | 
31 | 80 to 110% | 1630 nM |  |  | > 25% | 12700 nM |  | COc1cccc(Nc2nc(-c3ccccn3)nc3ccccc23)c1 |  |  | 
